Each block holds one compound with its values, some of them ahead of it. Active and inactive are the calls of the source. The calls are words filed in the database; no cut-off is given here.
Tests used:
[1] = system: Trypanosoma brucei rhodesiense; experiment: Antitrypanosomal activity against Trypanosoma brucei rhodesiense STIB900 after 72 hrs by Alamar blue assay; type: functional; details: STIB900, 72 h
In short: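 T. b. rhodesiense STIB 900 bloodstream forms (1 x 10³ per well) incubated with 3-fold serial drug dilutions from DMSO stocks (20 mM) diluted in medium, 37°C, 5% CO2, 72 h, in triplicate. Drug-free controls and medium-only blanks were included. Alamar Blue was then added for 2-4 h and fluorescence read at ex 530/em 580 nm. IC50 is the mean of two independent experiments.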

KB = experiment: Cytotoxicity against human KB cells after 72 hrs by Alamar blue assay; type: cell-based
In short: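 Human nasopharyngeal carcinoma KB cells were grown in RPMI 1640 with 10% heat-inactivated foetal calf serum at 37°C and 5% CO2. Monolayers were exposed to compounds for 72 h. Alamar Blue was then added for 2-4 h and fluorescence read at 530/580 nm. IC50 was derived by sigmoidal regression from the mean of two independent triplicate experiments.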

[2] = Selectivity index, ratio of IC50 for human KB cells to IC50 for Trypanosoma brucei rhodesiense STIB900; type: toxicity; details: read-out: Ratio IC50
In short: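 SI is calculated as the KB-cell IC50 divided by the T. b. rhodesiense STIB900 IC50.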

Leishmania donovani [3] = experiment: Antileishmanial activity against Leishmania donovani HU3 amastigote forms infected in CD-1 mouse macrophages at 30 uM after 2 to 3 days by Giemsa staining based microscopic method relative to control; type: functional
Leishmania donovani [4] = experiment: Antileishmanial activity against Leishmania donovani HU3 amastigote forms infected in CD-1 mouse macrophages at 10 uM after 2 to 3 days by Giemsa staining based microscopic method relative to control; type: functional

Compound: O=C(/C=C/c1cccnc1)c1ccccc1Br
- IC50 [1]: 37.8 µM
- IC50 (KB): > 300 µM
- selectivity ratio [2]: > 8
- Activity (Leishmania donovani [4]): inactive

Compound: O=C(/C=C/c1ccccc1)c1cccc(Br)c1
- IC50 [1]: 0.96 µM
- IC50 (KB): 18.4 µM
- selectivity ratio [2]: 19
- inhibition at 30 µM (Leishmania donovani [3]): 13.8%
- Activity (Leishmania donovani [4]): inactive

Compound: COc1ccccc1C(=O)/C=C/c1cccnc1
- IC50 [1]: 1.14 µM
- IC50 (KB): 22.7 µM
- selectivity ratio [2]: 20
- Activity (Leishmania donovani [4]): inactive

Compound: O=C(/C=C/c1cccnc1)c1ccc2c(c1)OCO2
- IC50 [1]: 4.83 µM
- IC50 (KB): 59.4 µM
- selectivity ratio [2]: 12
- Activity (Leishmania donovani [4]): inactive

Compound: O=C(CC(CC(=O)c1cccc(Br)c1)c1cccnc1)c1cccc(Br)c1
- IC50 [1]: 12.2 µM
- IC50 (KB): 181 µM
- selectivity ratio [2]: 15
- Activity (Leishmania donovani [4]): inactive

Compound: COc1ccc(C(=O)/C=C/c2cccnc2)cc1OC
- IC50 [1]: 0.98 µM
- IC50 (KB): 22.8 µM
- selectivity ratio [2]: 24
- Activity (Leishmania donovani [4]): inactive

Compound: COc1ccc(C(=O)/C=C/c2cccnc2)cc1
- IC50 [1]: 0.94 µM
- IC50 (KB): 21.7 µM
- selectivity ratio [2]: 23
- Activity (Leishmania donovani [4]): inactive

Compound: COc1cc([C@@H]2c3cc4c(cc3[C@H](O)[C@H]3COC(=O)[C@H]23)OCO4)cc(OC)c1OC [PODOFILOX]
- IC50 (KB): 0.058 µM

Compound: O=C(/C=C/c1cccnc1)c1ccc(F)c(F)c1
- IC50 [1]: 0.72 µM
- IC50 (KB): 20.7 µM
- selectivity ratio [2]: 29
- Activity (Leishmania donovani [4]): inactive

Compound: O=C(/C=C/c1cccnc1)c1cccc(O)c1
- IC50 [1]: 1.15 µM
- IC50 (KB): 21.7 µM
- selectivity ratio [2]: 19
- Activity (Leishmania donovani [4]): inactive

Compound: O=C(/C=C/c1cccnc1)c1cccnc1
- IC50 [1]: 1.02 µM
- IC50 (KB): 17 µM
- selectivity ratio [2]: 17
- Activity (Leishmania donovani [4]): inactive

Continued by falling IC50 [1], values first:

- IC50 [1]: 0.72 µM
Compound: O=C(/C=C/c1cccnc1)c1ccccc1
- IC50 (KB): 7.7 µM
- selectivity ratio [2]: 11
- Activity (Leishmania donovani [4]): inactive

- IC50 [1]: 0.69 µM
Compound: O=C(/C=C/c1cccc(Br)c1)c1cccnc1
- IC50 (KB): 43.7 µM
- selectivity ratio [2]: 63
- Activity (Leishmania donovani [4]): inactive

- IC50 [1]: 0.65 µM
Compound: O=C(/C=C/c1ccncc1)c1cccc(Br)c1
- IC50 (KB): 23.7 µM
- selectivity ratio [2]: 36
- Activity (Leishmania donovani [4]): inactive

- IC50 [1]: 0.62 µM
Compound: O=C(/C=C/c1cccnc1)c1cccc(Cl)c1
- IC50 (KB): 12.7 µM
- selectivity ratio [2]: 21
- inhibition at 30 µM (Leishmania donovani [3]): 2.7%
- Activity (Leishmania donovani [4]): inactive

- IC50 [1]: 0.41 µM
Compound: COc1cccc(C(=O)/C=C/c2cccnc2)c1
- IC50 (KB): 2.3 µM
- selectivity ratio [2]: 6
- Activity (Leishmania donovani [4]): inactive

- IC50 [1]: 0.4 µM
Compound: O=C(/C=C/c1ccccn1)c1cccc(Br)c1
- IC50 (KB): 14.7 µM
- selectivity ratio [2]: 37
- Activity (Leishmania donovani [4]): inactive

- IC50 [1]: 0.34 µM
Compound: O=C(/C=C/c1cccnc1)c1ccc(Br)cc1
- IC50 (KB): 7.9 µM
- selectivity ratio [2]: 23
- inhibition at 30 µM (Leishmania donovani [3]): 11.6%
- Activity (Leishmania donovani [4]): inactive

- IC50 [1]: 0.29 µM
Compound: O=C(/C=C/c1cccnc1)c1cccc(Br)c1
- IC50 (KB): 13.5 µM
- selectivity ratio [2]: 47
- inhibition at 30 µM (Leishmania donovani [3]): 39.7%
- Activity (Leishmania donovani [4]): inactive
